pKi: −log10 of the molar value.

Results on eight molecules are retold here after ChEMBL document CHEMBL1139773, “New fluoro-diphenylchalcogen derivatives to explore the serotonin transporter by PET” (Bioorg Med Chem Lett, 2007).

Holding throughout (assay type): tissue-based
The target in test [1] is Sodium-dependent dopamine transporter (Rattus norvegicus, UniProt P23977). Kind of test: Displacement of [3H]WIN-35428 from DAT in rat brain. A digest of the protocol:
(§1)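 Competition binding in rat cortical and striatal brain homogenates, with tissue assignment per transporter not specified. Radioligands were [3H]WIN 35,428 for DAT, [3H]nisoxetine for NET and [3H]paroxetine for SERT. Ki values are means of two independent experiments, each run in triplicate; some entries come from a single experiment (n = 1, in triplicate).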
On the technique in general: Displacement assays read how much labelled ligand stays bound in the presence of the test substance.

The target in test [2] is T1, Sodium-dependent serotonin transporter (Rattus norvegicus, UniProt P31652). Kind of test: Displacement of [3H]paroxetine from SERT in rat brain. Put shortly: as §1
The target in test [3] is Norepinephrine transporter (Rattus norvegicus, UniProt Q9WTR4). Kind of test: Displacement of [3H]nisoxetine from NET in rat brain. A digest of the protocol: as §1
The target of test [4] is T1, Sodium-dependent serotonin transporter. The test is described as follows: Displacement of [3H]citalopram from SERT in rat brain.

T1 sequence (P31652 whole entry): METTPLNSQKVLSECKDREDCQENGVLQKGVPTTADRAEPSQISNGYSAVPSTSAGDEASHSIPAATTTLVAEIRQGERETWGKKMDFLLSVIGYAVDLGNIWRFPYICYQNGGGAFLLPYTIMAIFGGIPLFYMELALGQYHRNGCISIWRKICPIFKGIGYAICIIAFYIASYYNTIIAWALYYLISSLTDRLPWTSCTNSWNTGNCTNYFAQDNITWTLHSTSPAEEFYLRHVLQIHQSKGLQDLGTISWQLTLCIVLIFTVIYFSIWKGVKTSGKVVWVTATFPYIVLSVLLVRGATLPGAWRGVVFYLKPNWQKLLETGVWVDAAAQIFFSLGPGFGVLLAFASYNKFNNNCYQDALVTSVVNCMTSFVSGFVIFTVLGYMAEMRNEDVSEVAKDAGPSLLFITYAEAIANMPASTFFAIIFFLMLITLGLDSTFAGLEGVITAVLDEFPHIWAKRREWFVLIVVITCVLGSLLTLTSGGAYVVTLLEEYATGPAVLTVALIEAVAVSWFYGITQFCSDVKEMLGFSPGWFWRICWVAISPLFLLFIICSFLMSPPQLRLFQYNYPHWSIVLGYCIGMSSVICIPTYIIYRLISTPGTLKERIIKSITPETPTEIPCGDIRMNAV
Sequence of Norepinephrine transporter (Q9WTR4 whole entry): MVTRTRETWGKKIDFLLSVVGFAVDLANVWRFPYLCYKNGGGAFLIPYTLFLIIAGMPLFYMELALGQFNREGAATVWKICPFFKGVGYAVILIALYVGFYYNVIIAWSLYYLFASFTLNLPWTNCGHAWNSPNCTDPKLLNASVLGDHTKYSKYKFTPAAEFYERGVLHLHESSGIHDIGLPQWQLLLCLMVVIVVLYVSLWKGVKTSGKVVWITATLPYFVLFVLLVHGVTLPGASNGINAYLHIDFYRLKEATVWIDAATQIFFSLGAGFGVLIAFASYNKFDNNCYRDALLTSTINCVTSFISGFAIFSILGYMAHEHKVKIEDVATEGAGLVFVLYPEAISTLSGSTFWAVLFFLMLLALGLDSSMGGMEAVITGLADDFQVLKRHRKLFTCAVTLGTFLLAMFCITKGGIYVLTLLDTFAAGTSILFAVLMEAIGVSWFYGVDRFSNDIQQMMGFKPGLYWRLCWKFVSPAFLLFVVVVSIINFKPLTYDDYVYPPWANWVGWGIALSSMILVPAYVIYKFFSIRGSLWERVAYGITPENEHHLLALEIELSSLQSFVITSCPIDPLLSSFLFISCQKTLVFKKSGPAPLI
Sequence of Sodium-dependent dopamine transporter (P23977 whole entry): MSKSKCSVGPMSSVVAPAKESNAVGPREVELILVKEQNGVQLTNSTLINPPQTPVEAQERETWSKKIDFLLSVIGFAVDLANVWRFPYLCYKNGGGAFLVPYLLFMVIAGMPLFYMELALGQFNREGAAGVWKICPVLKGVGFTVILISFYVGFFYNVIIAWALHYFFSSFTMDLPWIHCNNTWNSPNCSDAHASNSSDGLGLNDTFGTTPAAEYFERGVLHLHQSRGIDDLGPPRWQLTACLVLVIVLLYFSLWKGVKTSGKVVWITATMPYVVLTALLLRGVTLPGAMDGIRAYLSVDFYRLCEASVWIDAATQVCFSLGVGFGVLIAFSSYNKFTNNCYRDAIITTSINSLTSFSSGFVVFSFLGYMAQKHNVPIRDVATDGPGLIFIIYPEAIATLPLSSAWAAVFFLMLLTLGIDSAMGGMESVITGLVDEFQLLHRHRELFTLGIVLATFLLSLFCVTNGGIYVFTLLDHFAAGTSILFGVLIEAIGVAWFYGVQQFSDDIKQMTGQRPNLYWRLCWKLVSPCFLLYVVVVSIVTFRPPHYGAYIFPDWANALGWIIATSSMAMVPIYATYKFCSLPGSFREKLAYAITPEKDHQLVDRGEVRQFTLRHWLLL

Take `CN(C)Cc1ccccc1Oc1ccc(F)cc1N`: the pKi (in general, the Ki on a negative log10 scale, so that one unit is a factor of ten) is 5.36 in test [1], 7.87 in test [2] and 5.97 in test [3].

`CN(C)Cc1cc(Cl)ccc1Oc1ccc(F)cc1N`: the pKi in test [4] was 8.69; in test [1], 5.60; in test [3], 5.56.

For the molecule `Cc1ccc(Sc2ccc(F)cc2CN(C)C)c(N)c1`, the negative logarithm of the Ki (pKi) in test [1] was 5.44; in test [2] it was 9.57; in test [3], 5.98.

`Cc1ccc(Sc2ccccc2CN(C)C)c(N)c1`: the results for the pKi in test [1] and in test [2] were 5.38 and 9.21, respectively.

With `CN(C)Cc1cc(F)ccc1Sc1ccc(Cl)cc1N`, the negative logarithm of the Ki (pKi) was 5.74 in test [1], 9.46 in test [2] and 6.04 in test [3].

As for `CN(C)Cc1cc(F)ccc1Oc1ccc(C#N)cc1N`, the figures for the pKi in test [1], in test [2] and in test [3] were 4.17, 8.54 and 5.26, respectively.

As for `CN(C)Cc1cc(F)ccc1Sc1ccc(C#N)cc1N`, the pKi is 9.55 in test [4], 4.85 in test [1] and 4.75 in test [3].

As to `Cc1ccc(Oc2ccc(F)cc2CN(C)C)c(N)c1`, the pKi in test [1] is 5.55; in test [2], 8.15; in test [3], 6.29.
